Measured values: ChEMBL document CHEMBL1821722, “Design, synthesis and biological evaluation of novel desmuramyldipeptide analogs” (Eur J Med Chem, 2011)
Calls of active or inactive are those of the source. The calls are words filed in the database; no cut-off is given here.

Legend:
THP-1 [1] = experiment: Immunomodulatory effect in human THP1 cells assessed as increase in LPS-induced TNF-alpha release at 20.2 uM after 24 hrs by sandwich ELISA relative to LPS; assay type: functional
Procedure, shortened: (§1)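 THP-1 cells at 10⁶ cells/ml in RPMI 1640 with 10% heat-inactivated FCS. Co-incubated 24 h with compound (0.2–200 µM) plus E. coli 0127:B8 LPS 1 ng/ml, DMSO vehicle ≤0.2% final. TNF-α in supernatant expressed as % of LPS-induced release, mean ± SD of 6 samples.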

THP-1 [2] = experiment: Toxicity in human THP1 cells assessed TNF-alpha release at 20.2 uM after 24 hrs by sandwich ELISA; assay type: cell-based; conditions: thp-1, 24 h
Procedure, shortened: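 THP-1 in supplemented RPMI 1640 co-incubated 24 h with 20.2 µM compound and 1 ng/ml LPS, DMSO ≤0.2%. TNF-α release expressed as % of the LPS-only response, mean ± SD of 6 samples, Mann-Whitney U test.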

PBMC [3] = experiment: Cytotoxicity against human PBMC assessed as LDH release at 20.2 uM; assay type: cell-based
THP-1 [4] = experiment: Cytotoxicity against human THP1 cells assessed as LDH release at 20.2 uM; assay type: cell-based; conditions: thp-1, 20.2 µM
Procedure, shortened: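 LDH leakage into the medium used as the cytotoxicity read-out, taken at the highest concentration tested.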

PBMC [5] = experiment: Immunomodulatory effect in human PBMC cells assessed as increase in LPS-induced TNF-alpha release at 20.2 uM after 24 hrs by sandwich ELISA; assay type: functional, cell-based
PBMC [6] = experiment: Immunosuppressive effect in human PBMC cells assessed as […] in […]/ionomycin-induce TNFalpha release at 20.2 uM after 18 hrs by flow cytometry analysis relative to PMA and ionomycin; assay type: functional
Procedure, shortened: (§2)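 PBMC prepared from donor buffy coat on Ficoll-Paque and kept in supplemented RPMI 1640. Cells (0.5 × 10⁶) given 20.2 µM compound with PMA 3.33 ng/ml and ionomycin 500 nM (final) for 18 h at 37 °C, 5% CO₂. Supernatant IL-1β, IL-6, IL-8, IL-10 and TNF-α read by flow cytometry. Expressed relative to PMA/ionomycin alone, mean ± SD of 4 samples, two donors.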

PBMC [7] = experiment: Immunomodulatory effect in human PBMC cells assessed as decrease in LPS-induced IL-10 release at 20.2 uM after 18 hrs by flow cytometry analysis relative to LPS; assay type: functional; design: scale not given: the % may be the effect or the level left
Procedure, shortened: (§3)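 Human PBMC isolated from healthy-donor buffy coats on a Ficoll-Paque gradient. Cultured in RPMI 1640 with 10% heat-inactivated FCS, 2 mM L-glutamine and 50 µM 2-mercaptoethanol. 0.5 × 10⁶ cells exposed to 20.2 µM compound plus 10 ng/ml LPS, DMSO ≤0.1%, for 18 h at 37 °C in 5% CO₂. Supernatant cytokines measured by flow cytometric bead assay. Values are % of LPS alone, mean ± SD of 4 samples, two donors.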

PBMC [8] = experiment: Immunosuppressive effect in human PBMC cells assessed as […] in […]/ionomycin-induce IL1-beta release at 20.2 uM after 18 hrs by flow cytometry analysis relative to PMA and ionomycin; assay type: functional; procedure, shortened: as §2
PBMC [9] = experiment: Immunomodulatory effect in human PBMC cells assessed as decrease in LPS-induced IL-6 release at 20.2 uM after 18 hrs by flow cytometry analysis relative to LPS; assay type: functional; design: scale not given: the % may be the effect or the level left; procedure, shortened: as §3
PBMC [10] = experiment: Immunomodulatory effect in human PBMC cells assessed as decrease in LPS-induced IL-8a release at 20.2 uM after 18 hrs by flow cytometry analysis relative to LPS; assay type: functional; design: scale not given: the % may be the effect or the level left; procedure, shortened: as §3
PBMC [11] = experiment: Immunosuppressive effect in human PBMC cells assessed as […] in […]/ionomycin-induce IL-8a release at 20.2 uM after 18 hrs by flow cytometry analysis relative to PMA and ionomycin; assay type: functional; procedure, shortened: as §2
PBMC [12] = experiment: Immunomodulatory effect in human PBMC cells assessed as increase in LPS-induced TNFalpha release at 20.2 uM after 18 hrs by flow cytometry analysis relative to LPS; assay type: functional; procedure, shortened: as §3
PBMC [13] = experiment: Immunosuppressive effect in human PBMC cells assessed as […] in […]/ionomycin-induce IL-10 release at 20.2 uM after 18 hrs by flow cytometry analysis relative to PMA and ionomycin; assay type: functional; procedure, shortened: as §2
PBMC [14] = experiment: Immunomodulatory effect in human PBMC cells assessed as LPS-induced IL1-beta release at 20.2 uM after 18 hrs by flow cytometry analysis relative to LPS; assay type: functional; procedure, shortened: as §3
PBMC [15] = experiment: Immunosuppressive effect in human PBMC cells assessed as […] in […]/ionomycin-induce IL-6 release at 20.2 uM after 18 hrs by flow cytometry analysis relative to PMA and ionomycin; assay type: functional; procedure, shortened: as §2
PBMC [16] = experiment: Immunostimulatory effect in human PBMC cells assessed as increase in […]/ionomycin-induce IL-8a release at 20.2 uM after 18 hrs by flow cytometry analysis relative to PMA and ionomycin; assay type: functional; procedure, shortened: as §2
PBMC [17] = experiment: Immunostimulatory effect in human PBMC cells assessed as increase in […]/ionomycin-induce IL-6 release at 20.2 uM after 18 hrs by flow cytometry analysis relative to PMA and ionomycin; assay type: functional; procedure, shortened: as §2
PBMC [18] = experiment: Immunostimulatory effect in human PBMC cells assessed as increase in […]/ionomycin-induce IL-10 release at 20.2 uM after 18 hrs by flow cytometry analysis relative to PMA and ionomycin; assay type: functional; procedure, shortened: as §2
PBMC [19] = experiment: Immunostimulatory effect in human PBMC cells assessed as increase in […]/ionomycin-induce IL1-beta release at 20.2 uM after 18 hrs by flow cytometry analysis relative to PMA and ionomycin; assay type: functional; procedure, shortened: as §2
PBMC [20] = experiment: Immunostimulatory effect in human PBMC cells assessed as increase in […]/ionomycin-induce TNFalpha release at 20.2 uM after 18 hrs by flow cytometry analysis relative to PMA and ionomycin; assay type: functional; procedure, shortened: as §2
PBMC [21] = experiment: Immunomodulatory effect in human PBMC cells assessed as increase in LPS-induced IL-10 release at 20.2 uM after 18 hrs by flow cytometry analysis relative to LPS; assay type: functional; procedure, shortened: as §3
THP-1 [22] = experiment: Immunomodulatory effect in human THP1 cells assessed as increase in LPS-induced TNF-alpha release at 0.2 uM after 24 hrs by sandwich ELISA relative to LPS; assay type: functional; procedure, shortened: as §1
PBMC [23] = experiment: Immunomodulatory effect in human PBMC cells assessed as increase in LPS-induced IL-8a release at 20.2 uM after 18 hrs by flow cytometry analysis relative to LPS; assay type: functional; procedure, shortened: as §3
THP-1 [24] = experiment: Immunomodulatory effect in human THP1 cells assessed as increase in LPS-induced TNF-alpha release at 2 uM after 24 hrs by sandwich ELISA relative to LPS; assay type: functional; procedure, shortened: as §1
THP-1 [25] = experiment: Immunomodulatory effect in human THP1 cells assessed as increase in LPS-induced TNF-alpha release at 200 uM after 24 hrs by sandwich ELISA relative to LPS; assay type: functional; procedure, shortened: as §1
PBMC [26] = experiment: Immunomodulatory effect in human PBMC cells assessed as increase in LPS-induced IL-6 release at 20.2 uM after 18 hrs by flow cytometry analysis relative to LPS; assay type: functional; procedure, shortened: as §3
THP-1 [27] = experiment: Immunomodulatory effect in human THP1 cells assessed as increase in LPS-induced TNF-alpha release after 24 hrs by sandwich ELISA relative to LPS; assay type: functional, cell-based; procedure, shortened: as §1

Structure (SMILES)	Activity (THP-1 [1]) [%]	Activity (THP-1 [2])	Activity (PBMC [3])	Activity (THP-1 [4])	Activity (PBMC [12]) [%]	Activity (PBMC [14]) [%]	Activity (PBMC [16]) [%]	Activity (PBMC [17]) [%]	Activity (PBMC [18]) [%]	Activity (PBMC [19]) [%]	Activity (PBMC [20]) [%]	Activity (PBMC [21]) [%]	Activity (PBMC [26]) [%]	also measured
C[C@H](NC(=O)CCCCN1C(=O)c2ccccc2S1(=O)=O)C(=O)N[C@@H](CCC(=O)O)C(N)=O	119.3	Non-toxic	Non-toxic	Non-toxic	–	–	–	–	–	–	–	–	–	–
C[C@H](NC(=O)CCNC(=O)c1cc2ccccc2[nH]1)c1noc(CCC(=O)O)n1	113.4	Non-toxic	Non-toxic	Non-toxic	–	–	–	–	–	–	–	–	–	–
C[C@@H](NC(=O)CCCCN1C(=O)c2ccccc2S1(=O)=O)C(=O)N[C@@H](CCC(=O)O)C(N)=O	91	Non-toxic	Non-toxic	Non-toxic	–	–	–	–	–	–	–	–	–	–
CC(=O)N[C@@H]1[C@@H](O[C@H](C)C(=O)N[C@@H](C)C(=O)N[C@@H](CCC(=O)O)C(N)=O)[C@H](O)[C@@H](CO)O[C@H]1O	–	–	–	–	–	–	–	–	–	–	–	–	–	Activity (PBMC [5]): Active
C[C@H](NC(=O)CNC(=O)c1cc2ccccc2[nH]1)C(=O)N[C@H](CCC(=O)O)C(=O)O	118.5	Non-toxic	Non-toxic	Non-toxic	103.5	78	–	–	–	–	–	–	–	Activity (PBMC [6]): 63.5%; Activity (PBMC [7]): 68.5%; Activity (PBMC [8]): 96.5%; Activity (PBMC [9]): 76.8%; Activity (PBMC [10]): 95.5%; Activity (PBMC [11]): 90%; Activity (PBMC [13]): 75.8%; Activity (PBMC [15]): 42.5%
C[C@@H](NC(=O)CCCCN1C(=O)c2ccccc2S1(=O)=O)C(=O)N[C@H](CCC(=O)O)C(N)=O	115.3	Non-toxic	Non-toxic	Non-toxic	–	–	–	–	–	–	–	–	–	–
C[C@H](NC(=O)COCCN1C(=O)c2ccccc2S1(=O)=O)C(=O)N[C@H](CCC(=O)O)C(=O)O	117	Non-toxic	Non-toxic	Non-toxic	104	85	104	91	116	112	124	–	–	Activity (PBMC [7]): 65.5%; Activity (PBMC [9]): 86%; Activity (PBMC [10]): 89.5%
C[C@H](NC(=O)C1=C2c3ccccc3S(=O)(=O)N2CCC1)C(=O)N[C@H](CCC(=O)O)C(N)=O	120.2	Non-toxic	Non-toxic	Non-toxic	115	94	103	74	88.5	88	105.5	94	103.5	Activity (THP-1 [22]): 90.3%; Activity (PBMC [23]): 98.5%; Activity (THP-1 [24]): 92.5%; Activity (THP-1 [25]): 204.3%; Activity (THP-1 [27]): Dose-dependent effect
C[C@H](NC(=O)CCCCN1C(=O)c2ccccc2S1(=O)=O)C(=O)N[C@H](CCC(=O)O)C(N)=O	114	Non-toxic	Non-toxic	Non-toxic	108.5	106	103	81	84.5	91.5	96	98	109	Activity (PBMC [23]): 97.5%
C[C@H](NC(=O)COCCN1C(=O)c2ccccc2S1(=O)=O)C(=O)N[C@H](CCC(=O)O)C(N)=O	114.3	Non-toxic	Non-toxic	Non-toxic	104.5	95.5	110.5	63.5	89.5	122	83.5	84.5	95.5	Activity (PBMC [10]): 96.5%
C[C@H](NC(=O)CNC(=O)c1cc2ccccc2[nH]1)C(=O)N[C@H](CCC(=O)O)C(N)=O	126.2	Non-toxic	Non-toxic	Non-toxic	101	90.5	–	–	–	–	–	–	–	Activity (PBMC [6]): 93.5%; Activity (PBMC [7]): 71.5%; Activity (PBMC [8]): 91.5%; Activity (PBMC [9]): 74%; Activity (PBMC [10]): 98.5%; Activity (PBMC [11]): 98.5%; Activity (PBMC [13]): 102%; Activity (PBMC [15]): 76%
CCOC(=O)CC[C@@H](NC(=O)[C@H](C)NC(=O)C1=C2c3ccccc3S(=O)(=O)N2CCC1)C(N)=O	122	Non-toxic	Non-toxic	Non-toxic	122.5	95	134	139.5	82.5	406	142	105.5	120	Activity (PBMC [23]): 94.5%
CCCCOC(=O)[C@@H](CCC(N)=O)NC(=O)[C@H](C)NC(=O)[C@@H](C)O[C@H]1[C@H](O)[C@@H](CO)OC(O)[C@@H]1NC(C)=O (stereo partly specified) [MURABUTIDE]	182.6	Non-toxic	Non-toxic	Non-toxic	696.5	416.5	152	439.5	158.5	2964.5	332.5	559	594.5	Activity (PBMC [23]): 107%
C[C@H](NC(=O)C1CCCN2C1c1ccccc1S2(=O)=O)C(=O)N[C@H](CCC(=O)O)C(=O)O (stereo partly specified)	110.5	Non-toxic	Non-toxic	Non-toxic	–	–	–	–	–	–	–	–	–	–
C[C@H](NC(=O)C1=C2c3ccccc3S(=O)(=O)N2CCC1)C(=O)N[C@H](CCC(=O)O)C(=O)O	113.3	Non-toxic	Non-toxic	Non-toxic	–	–	–	–	–	–	–	–	–	–
